Consider 24 molecules from ChEMBL document CHEMBL1122944, “The histamine H2 receptor agonist impromidine: synthesis and structure-activity considerations” (J Med Chem, 1985).

Test [1] has as its target Histamine H2 receptor (Cavia porcellus) (UniProt P47747). Nature of the test: Percent maximum response against histamine H2 receptor in guinea pig atrium was evaluated. In kind it is tissue-based. Particulars: Cardiac atrium. An outline of the steps:
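Isolated guinea pig atrium under 400-mg tension with propranolol (0.5 μM). Complete cumulative dose-response curves to histamine and test agonist, up to 781 μM, used to find the maximum response obtainable, expressed relative to histamine.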

Test [2] shares this target. Nature of the test: Agonistic activity against histamine H2 receptor in guinea pig atrium(potency relative to histamine =1). Type of test: functional, tissue-based. Particulars: Cardiac atrium. An outline of the steps: (§1)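 Isolated guinea pig atrium, muscle under 400-mg tension, propranolol (0.5 μM) present. Agonist tested up to 781 μM (0.1% histamine) by cumulative dose-response curves. Potency relative to histamine taken from concentrations giving 50% of maximal response; selected compounds by 2 + 2 Latin square parallel-line assay against histamine.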

For test [3] the target is unchanged. Nature of the test: Agonistic activity against histamine H2 receptor in guinea pig atrium (potency relative to histamine =1). Particulars: Cardiac atrium. In kind it is functional, tissue-based. An outline of the steps: as §1
In test [4] the target is T1, Histamine H2 receptor (Cavia porcellus, UniProt P47747). Nature of the test: Antagonistic activity against H2 receptor in guinea pig. In kind it is functional. Particulars: read-out: pA2 (converted).
The target in test [5] is T1, Histamine H2 receptor. Nature of the test: Antagonistic activity against H2 receptor in guinea pig was evaluated. Type of test: functional. The note with it: read-out: pA2 (converted). An outline of the steps:
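Guinea pig atrium under 400-mg tension with propranolol (0.5 μM). Histamine concentrations giving half-maximal response measured with and without several antagonist concentrations (B). K_B = B/(x − 1), x being the concentration ratio; pA2 = −log K_B.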

For test [6], the target named is Histamine H2 receptor (Cavia porcellus) (UniProt P47747). The note with it: Cardiac atrium.
Chain of Histamine H2 receptor (Cavia porcellus) (P47747 whole entry): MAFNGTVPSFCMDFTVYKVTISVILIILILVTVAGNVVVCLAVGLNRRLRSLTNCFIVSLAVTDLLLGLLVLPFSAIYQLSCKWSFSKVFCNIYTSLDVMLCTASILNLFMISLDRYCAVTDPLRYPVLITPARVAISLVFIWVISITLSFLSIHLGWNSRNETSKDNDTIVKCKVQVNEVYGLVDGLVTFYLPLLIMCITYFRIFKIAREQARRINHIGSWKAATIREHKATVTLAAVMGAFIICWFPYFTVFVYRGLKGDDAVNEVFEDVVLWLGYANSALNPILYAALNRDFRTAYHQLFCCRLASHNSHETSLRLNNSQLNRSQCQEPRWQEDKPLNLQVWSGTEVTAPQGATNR

T1 sequence (P47747 whole entry): as above

Regarding `CC1=NN(c2ccc([N+](=O)[O-])cc2)C(=O)C1[N+](=O)[O-].CN/C(=N\CCCc1c[nH]cn1)NCCSCc1[nH]cnc1C`, the Max response in test [1] was 91%. Besides, the Potency in test [2] was 0.062.

Regarding `CC1=NN(c2ccc([N+](=O)[O-])cc2)C(=O)C1[N+](=O)[O-].Cc1[nH]cnc1CSCC/N=C(\N)NCCc1c[nH]cn1`, the Max response in test [1] stood at 100%. In test [3], this molecule yielded a Potency of 1.93.

With `Cc1[nH]cnc1CSCC/N=C(\N)SCCCc1c[nH]cn1`, in test [4], the Kb is 3.31 µM.

For the molecule `Cc1nc[nH]c1CSCCNC(=S)NCCCc1cnc[nH]1`, the Kb in test [4] is 1.2 µM.

Regarding `Cc1[nH]cnc1CSCC/N=C(\NC#N)NCCCc1c[nH]cn1`, the Kb in test [4] was 0.575 µM.

`CSC(=N)NCCCc1c[nH]cn1` registered a Max response in test [1] of 23%. This molecule displayed a Potency in test [3] of 0.1. Besides, in test [4], the Kb was 25.1 µM.

For `CC1=NN(c2ccc([N+](=O)[O-])cc2)C(=O)C1[N+](=O)[O-].Cc1[nH]cnc1CSCC/N=C(\N)NCCCc1cn(C)cn1`, the Max response in test [1] was 11%. Also, in test [3], the Potency is 0.007. For the same molecule, in test [4], the Kb is 1.58 µM.

For the molecule `C/N=C(\N)NCCCc1c[nH]cn1`, the Max response in test [1] worked out at 62%. Moreover, the Potency in test [3] was found to be 0.2. Besides, the Kb in test [4] is 12.6 µM.

`Cc1[nH]cnc1CSCC/N=C(\N)NCCCCc1c[nH]cn1` showed a Max response in test [1] of 20%. This molecule also registered a Potency in test [3] of 0.83. Besides, the Kb in test [4] is 1.15 µM.

For the molecule `CSC(=N)NCCSCc1[nH]cnc1C`, the Kb in test [4] was 6.92 µM.

Molecule `C/N=C(\N)NCCCCc1c[nH]cn1` gave a Max response in test [1] of 46%. For the same molecule, the Potency in test [3] stood at 0.074. For the same molecule, the Kb in test [4] is 100 µM.

With `N=C(NCCCc1c[nH]cn1)NCCSCc1nccs1`, the Max response in test [1] turned out to be 91%. Further, in test [3], the Potency is 24.4.

`C/N=C(\N)NCCSCc1[nH]cnc1C`: in test [4], the Kb was 16.2 µM.

In turn, `Cc1[nH]cnc1CSCCNC(=N)NCCCc1c[nH]cn1` yielded a Max response in test [1] of 98.7%. This molecule also registered a Potency in test [3] of 48.1.

Regarding `Cc1[nH]cnc1CSCCNC(=N)NCCSCc1nc[nH]c1C`, the Kb in test [4] is 0.214 µM.

The molecule `N=C(NCCCCc1c[nH]cn1)NCCCc1c[nH]cn1` showed a Max response in test [1] of 85.5%. Besides, in test [3], the Potency turned out to be 12.3.

Consider `CC1=NN(c2ccc([N+](=O)[O-])cc2)C(=O)C1[N+](=O)[O-].N=C(NCCCc1c[nH]cn1)NCCCc1c[nH]cn1`, for which the Max response in test [1] stood at 100%. The molecule further yielded a Potency in test [3] of 4.83.

Take `C/N=C(\N)NCCc1c[nH]cn1`: the Max response in test [1] was determined as 62%. The molecule also gave a Potency in test [2] of 0.01. Besides, in test [4], the Kb is more than 501 µM.

Consider `N=C(NCCCc1c[nH]cn1)NCCCc1nccs1`, for which the Max response in test [1] stood at 87%. Moreover, in test [3], the Potency amounted to 26.6.

With `C/N=C(\N)NCCCc1nccs1`, the Kb in test [4] is 63.1 µM.

With `N=C(NCCCc1c[nH]cn1)NCCSCc1c[nH]cn1`, in test [1], the Max response was determined as 95%. In test [3], this molecule yielded a Potency of 5.38.

For `Cc1nc[nH]c1CSCCNC(=O)NCCCc1cnc[nH]1`, the Kb in test [4] was 6.31 µM.

For the molecule `C/[S+]=C(/NCCCc1c[nH]cn1)NCCSCc1[nH]cnc1C`, the Kb in test [5] is 17.8 µM. The molecule further showed a Potency in test [6] of 0.01.

Turning to `C/N=C(\N)NCCSCc1c[nH]cn1`, the Kb in test [4] was 41.7 µM.
